The text below walks through data of article PMC6260118 (Thrombosis and Haemostasis, 2017).

The nature of data set [1]: Phase I safety and tolerability, adverse events. In kind it is in vivo, human. The essentials:
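The trial was a randomised, double-blind, placebo-controlled phase I study with eight cohorts of 10 healthy subjects each, randomised 8:2 to test compound or saline. Single IV doses were given alone and then about 3 h after edoxaban 60 mg orally. Safety was assessed in everyone dosed at least once: adverse events, vital signs, pulse oximetry, ECGs, clinical laboratory tests, fecal occult blood and concomitant medications. Treatment-emergent events were those starting on or after dosing.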

Data set [2] is described as follows: Pharmacokinetics of ciraparantag and metabolite BAP in serum/plasma and urine. The class given is in vivo, human. To be noted: for dose proportionality of pharmacokinetics: based on Cmax and t½, 5-300 mg. The method in brief:
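Healthy non-smoking adults aged 18–65 received single escalating doses of test compound from 5 to 300 mg. Each dose was a sterile aqueous solution given by slow IV injection into an indwelling catheter, alone and, after at least four days' washout, about 3 h after oral edoxaban 60 mg. Parent compound and its piperazine metabolite were measured in serum/plasma and in urine pooled over the first 24 h.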

Data set [3] relates to edoxaban-induced anticoagulation. In words: Whole blood clotting time. The class given is in vivo, human. The method in brief:
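Native whole blood was tested in glass tubes with no activator or anticoagulant, three tubes of 0.5 ml each. Clotting time was read by tilt-tube visual inspection. Testing began in Period 2 of the 50 mg cohort and continued in all later cohorts, and the 25 mg cohort was repeated with it. IV test compound or saline was given about 3 h after edoxaban 60 mg orally, with follow-up to 24 h. Groups were compared by ANOVA with Tukey HSD, p<0.05.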

The next data set has as its system clot fibrin. The class given is in vivo, human.
The test system of data set [4] is edoxaban-induced anticoagulation. In words: Whole blood point-of-care prothrombin time. In kind it is in vivo, human. To be noted: within cohorts and across escalating dose cohorts. The essentials: (§1)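 Whole blood was tested serially by point-of-care prothrombin time and by thromboelastography reaction time. Subjects were healthy volunteers in escalating-dose cohorts of 8 active and 2 placebo. They received single slow IV test compound or saline about 3 h after a single 60 mg oral dose of edoxaban.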

Data set [5] shares this test system. Kind of data set: Thromboelastography reaction time. In kind it is in vivo, human. The settings on record: within cohorts and across escalating dose cohorts. The essentials:
as §1

For data set [6] the following is noted: cited from earlier work.
Another data set deals with plasma proteins. The settings on record: cited from earlier work.
Data set [7] concerns hepatic cytochrome enzymes or membrane transporters. To be noted: cited from earlier work.
The test system of data set [8] is anticoagulant-induced bleeding. To be noted: pre-clinical animal models of anticoagulant-induced bleeding; cited from earlier work.
The mark [9] stands for this setting: ciraparantag arm N=66, number (% of subjects).
Where [10] appears, read: single IV dose 100 to 300 mg following edoxaban 60 mg.

Each structure is given as a SMILES string. Read-outs that look alike come from different tables or passages of the source.

For orientation: half-life means how long it takes for the measured level to halve. What is called Cmax is the highest concentration seen after dosing. Take `N=C(N)NCCC[C@H](N)C(=O)NCCCN1CCN(CCCNC(=O)[C@@H](N)CCCNC(=N)N)CC1` [ciraparantag]: in data set [1] (ciraparantag arm N=66), the “Number of subjects who died” value turned out to be 0 and the “Number of subjects with SAE” value is recorded as 0. The “Number of AEs” value in data set [1] (ciraparantag arm N=66, all single IV doses, Periods 1 and 2) came out at 204. Moreover, in data set [1] (setting [9]), the “Number of AEs per subject: 0” value is 17 (25.8 %), the “Number of AEs per subject: 1” value was 10 (15.2 %), the “Number of AEs per subject: 2–3” value is given as 16 (24.2 %) and the “Number of AEs per subject: 4–5” value is given as 9 (13.6 %). Also, in data set [1] (setting [9]), the “Number of AEs per subject: >5” value was 14 (21.2 %), the “Number of subjects with AE” value is reported as 49 (74.2 %), the “Number of subjects with AE related to Ciraparantag/Placebo” value is 36 (54.5 %) and the “Number of subjects with AE related to edoxaban” value is 5 (7.6 %). In addition, in [1] (setting [9]), the “Number of subjects with AE related to study drug” value was 38 (57.6 %) and the “Number of subjects with TEAE” value is recorded as 49 (74.2 %). Moreover, in data set [1] (healthy subjects, single IV doses 5-300 mg), the “Changes in blood counts, blood chemistries (electrolytes, bilirubin, hepatic enzymes) or electrocardiograms” value was “no significant changes”. The “dose proportionality of pharmacokinetics” value in data set [2] was “dose-proportional pharmacokinetics”. In addition, the main elimination route entry in data set [2] (healthy subjects) was “Renal excretion of ciraparantag metabolite”. In addition, the half-life in [2] (human, serum, iv, 5 mg) was roughly 12 min. Besides, in data set [2] (human, serum, iv, 300 mg), the Cmax was roughly 10600 ng/mL. For the same compound, the “reversal of edoxaban-induced anticoagulation (WBCT) within 10 min” value in [3] (50 mg ciraparantag IV after edoxaban 60 mg) is “Significant reversal”. In addition, the “reversal of edoxaban-induced anticoagulation (WBCT)” value in data set [3] (100–300 mg ciraparantag IV (Cohorts 5 to 7) after edoxaban 60 mg) is recorded as “essentially full reversal”. In [3] (ciraparantag in the absence of edoxaban), the “effect on WBCT” value is “no effect”. In data set [3] (setting [10]), the “duration of reversal of anticoagulation” value is on record as “at least 24 hours” and the “time to full reversal of anticoagulation” value is no more than 10 min. Moreover, in [3] (within 30 min of injection, after therapeutic dose of edoxaban), the anticoagulation above baseline entry is “less than 10%”. In addition, the mean fibrin diameter with clot fibrin (25 mg ciraparantag after edoxaban 60 mg, partial reversal) is on record as roughly 200 nm. For the same compound, the mean fibrin diameter with clot fibrin (100 mg ciraparantag after edoxaban 60 mg, full reversal) is roughly 250 nm. For the same compound, the mean fibrin diameter in the data set on clot fibrin (300 mg ciraparantag after edoxaban 60 mg, full reversal) was roughly 250 nm. Further, in the data set with clot fibrin (single i.v. dose of 100 mg ciraparantag after edoxaban), the “time to restoration of fibrin strands to baseline levels” value is reported as no more than 30 min. Also, the “change in mean PoC-PT” value in data set [4] is “no change over time”. Moreover, in data set [5], the “change in mean TEG-R” value is recorded as “no change over time”. The “binding to a selected spectrum of cardiovascular and antiepileptic drugs” value in data set [6] is listed as “no binding”. Besides, the binding to anticoagulants result in data set [6] (non-covalent hydrogen bonding and charge-charge interactions) was “binds similarly to the new oral Xa inhibitors, edoxaban, rivaroxaban and apixaban, and to the oral thrombin inhibitor, dabigatran, but not to argatroban or warfarin”. Besides, in the data set with plasma proteins, the “binding to plasma proteins” value is “no significant binding”. In addition, the “interaction with hepatic cytochrome enzymes or membrane transporters” value in data set [7] is recorded as “does not interact substantially”. The blood loss result in data set [8] was “reduces blood loss to baseline levels”.
As for `NCCCN1CCN(CCCN)CC1` [BAP, 1,4-bis(3-aminopropyl)-piperazine], the “dose proportionality of pharmacokinetics” value in data set [2] is “dose-proportional pharmacokinetics”.
For `CN1CCc2nc(C(=O)N[C@@H]3C[C@@H](C(=O)N(C)C)CC[C@@H]3NC(=O)C(=O)Nc3ccc(Cl)cn3)sc2C1` [edoxaban, reference compound], the “effect on WBCT” value in data set [3] (edoxaban 60 mg oral) is “significant elevation”. In the data set with clot fibrin (edoxaban anticoagulation without reversal, native state ∼250 nm), the mean fibrin diameter was roughly 125 nm.
